# Screening data as filed in PubChem.
# In the library only some 3.5% were active in any assay of this set; here they are far more common.
# MrgX1 antag: human MrgX1 receptor antagonism, primary screen. MRGX1-HEK293 calcium flux, Fluo-4, BAM8-22 antagonism; active compounds read low. B-score at 10 µM. AID 588676. 1.3% of 310,000 active;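 active = calcium-response B-score plate-corrected more than 3 library SD below zero, starting fluorescence within 5 deviations, no agonist response on first addition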;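 also: peak minus trough fluorescence over baseline after final BAM8-22 challenge near maximal dose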
# Target sequence (Q96LB2 whole entry, looked up): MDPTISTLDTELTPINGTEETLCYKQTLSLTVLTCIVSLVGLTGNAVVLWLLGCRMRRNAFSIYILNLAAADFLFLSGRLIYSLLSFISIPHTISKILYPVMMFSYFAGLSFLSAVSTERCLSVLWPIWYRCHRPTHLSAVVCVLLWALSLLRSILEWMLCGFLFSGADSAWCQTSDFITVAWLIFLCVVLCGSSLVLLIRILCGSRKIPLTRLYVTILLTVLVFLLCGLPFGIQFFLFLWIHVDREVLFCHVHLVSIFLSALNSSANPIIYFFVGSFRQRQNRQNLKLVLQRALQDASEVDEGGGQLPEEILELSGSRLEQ
# MrgX1 agonist: agonists of human MrgX1 receptor | MrgX1-HEK293 cells, Fluo-4 calcium fluorescence, agonist mode; active compounds read high | B-score at 10 µM | 0.44% of 310,000 active | AID 588627;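 active = calcium response B-score plate-corrected fluorescence ratio at least 3 library SD, with starting fluorescence B-score inside 5 SD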
#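 times = overnight plating, then 30 min 37 °C plus 30 min room-temperature dye loading | assay system = stable human MrgX1 HEK293 cell line | input = fifteen thousand cells per well | signal = kinetic calcium dye fluorescence, Fluo-4 NW | dosing = compound delivered in addition one of three | read-out = B-scored fluorescence response ratio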
# RGS4 act: potentiators or activators of RGS4; HEK293 M3R/inducible RGS4, carbachol calcium flux Fluo4; active compounds read low; B-score at 10 µM; 0.92% of 310,000 active; AID 463111;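 active = B-score of the integrated calcium signal more than 4 SD below the library mean, with starting fluorescence not abnormally high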;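 also: negative B-score means reduced calcium response which marks RGS4 activation or potentiation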
#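 Material: Inducible-RGS4 HEK293 cells carrying M3 receptor; also added: carbachol at ECmax as muscarinic agonist stimulus; incubation: compound preincubation 20 min at room temperature before agonist; signal: Fluo4-AM (2 µM) calcium-flux fluorescence, kinetic read; measure: integrated calcium ratio converted to B score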
# MrgX1 PAM: human MrgX1 positive allosteric modulation, primary screen. MrgX1-HEK293, Fluo-4 calcium flux, FDSS; active compounds read high. B-score at 10 µM. Q96LB2. 0.63% of 310,000 active;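 active = plate-corrected calcium response at least 3 library SD above typical, normal starting fluorescence, not activating the receptor alone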;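 also: compound read alongside a low EC10 to EC30 dose of BAM8-22 agonist; peak minus trough fluorescence over baseline measured at the second addition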
# RGS4 inh: human RGS4 inhibition; HEK293 M3R/RGS4 inducible, Fluo-4 calcium flux; active compounds read high; triggered by carbachol at its EC20; B-score at 10 µM; AID 463165; 0.45% of 310,000 active;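 active = B-score, a plate-corrected calcium signal, over three deviations above library mean, with baseline fluorescence within five deviations of library mean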;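 also: RGS4 expression induced by doxycycline in cells with stable M3 receptor; B-score is computed from the integrated fluorescence ratio over baseline after carbachol; higher B-score means a larger calcium signal and so more RGS4 inhibition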
# Target sequence (P49798 whole entry, looked up): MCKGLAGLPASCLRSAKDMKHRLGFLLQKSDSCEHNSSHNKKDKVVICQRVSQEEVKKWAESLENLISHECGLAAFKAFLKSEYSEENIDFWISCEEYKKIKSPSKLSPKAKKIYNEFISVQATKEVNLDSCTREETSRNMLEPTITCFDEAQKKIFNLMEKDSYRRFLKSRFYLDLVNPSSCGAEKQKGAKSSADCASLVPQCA
# MrgX1 antag conf: human MrgX1 receptor antagonism, re-confirmation screen; 19% of 2,300 active; shares compounds with MrgX1 antag; remaining BAM8-22 calcium response % of control (active compounds read low), % at 10 µM; MrgX1-HEK293, BAM8-22 calcium flux, Fluo-4; active compounds read low;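 active = remaining agonist calcium response no higher than 100% minus 3 SD of agonist-only control wells, with starting fluorescence near control levels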;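 also: agonist BAM8-22 given at a near maximal EC90 to ECmax level; peak minus minimum fluorescence divided by baseline after agonist addition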
# HEK293 Ca flux: MrgX1 antagonist counter-screen hit in parental HEK293 cells | shares compounds with MrgX1 antag | Fluo-4 calcium fluorescence, FDSS | fluorescence ratio F(max-min)/F0 at 10 µM | 2% of 4,000 active | AID 624111;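 active = duplicate-averaged calcium fluorescence ratio at least three times the standard deviation of buffer wells, a nonspecific response in parental cells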
# HEK293 Ca counter: counter-screen for MrgX1 allosteric activators: effect in parental HEK293 cells. parental HEK293 calcium flux, Fluo-4 fluorescence ratio; active compounds read high. 0.4% of 4,000 active. fluorescence ratio F(max-min)/F0 at 10 µM. shares compounds with MrgX1 antag. AID 624114;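 active = calcium fluorescence ratio, averaged over duplicates, at least 3 SD of the buffer-well ratio, meaning a nonspecific response in receptor-free cells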;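 also: untransfected parental HEK293 lacking MrgX1 used as counterscreen for MrgX1 allosteric activators; fluorescence change taken during the second addition on a kinetic imager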
# HEK293 Ca cntr2: MrgX1 activator counter-screen hit in parental HEK293 cells. shares compounds with MrgX1 antag. Fluo-4 calcium fluorescence (FDSS); active compounds read high. fluorescence ratio F(max-min)/F0 at 10 µM. 8.7% of 4,000 active. AID 624115;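 active = calcium fluorescence ratio at least three times the spread of buffer wells, meaning a non-specific response in parental cells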
# Starred values were filed as active, the others as inactive; i = inactive; / = not tested or not shown.
SMILES,MrgX1 antag,MrgX1 agonist,RGS4 act,MrgX1 PAM,RGS4 inh,MrgX1 antag conf,HEK293 Ca flux,HEK293 Ca counter,HEK293 Ca cntr2
CCCn1c(SCc2ccccn2)nc2c1c(=O)n(C)c(=O)n2C,-7.8*,i,i,i,i,i,i,i,i
COc1ccc2c(c1)CC/C2=N\NC(=O)c1ccccc1,-18*,i,i,i,i,i,i,i,i
Cc1ccc2[nH]c3c(N4CCN(Cc5ccccc5)CC4)ncnc3c2c1,-6.2*,i,i,i,i,65%*,i,i,i
Cc1ccc(NC(=S)NCCc2ccc(F)cc2)c(C)c1,-6.2*,i,i,i,i,i,i,i,i
O=C(O)COc1ccc(Cl)cc1CO,-4.7*,i,i,i,i,i,i,i,i
Cc1ccc2c(c1)C(=O)CC1(CCCC1)O2,i,i,i,i,i,/,/,/,/
CCc1ccccc1NC(=O)[C@@H]1CCC(=O)N1C1OC(=O)c2ccccc21 (stereo not given in full),-8.1*,i,i,i,i,85%*,i,i,i
Cc1oc(-c2ccccc2)nc1C(=O)Nc1nccs1,-5.7*,i,i,i,i,i,i,i,i
CC(C)OC(=O)CSc1nc2c(c(C3CC=CCC3)c1C#N)CCC2 (stereo not given),-6.2*,i,i,i,i,i,i,i,i
Cc1ccc(NC(=S)NCC(C)CSc2ccc(Cl)cc2)cc1 (stereo not given),i,i,i,i,i,/,/,/,/
CCOc1ccc(NC(=O)CN(C)CC(=O)Nc2ccc(Br)cc2F)cc1OCC,i,i,i,i,i,/,/,/,/
O=C(OCCN1C(=O)c2ccccc2C1=O)c1cccs1,-5*,i,i,i,i,i,i,i,i
Cc1ccc(C(=O)Nc2ccc3c(c2)C(=O)N(C)C3=O)c(C)c1,-6.8*,i,i,i,i,i,i,i,i
COc1ccc(CNC(=O)C2CCCN2S(=O)(=O)c2ccc(Cl)cc2)cc1 (stereo not given),-5.5*,i,i,i,i,84%*,i,i,i
O=C(Nc1nnc(Cc2ccccc2)s1)Nc1ccccc1F,i,i,i,i,i,/,/,/,/
O=C1/C(=C/c2ccc(O)cc2)COc2ccccc21,i,i,i,i,i,/,/,/,/
O=C(CSc1nnc(NC(=O)C2CC(=O)N(c3ccc(F)cc3)C2)s1)NC1CCCC1 (stereo not given),-4.9*,i,i,i,i,i,i,i,i
CCOC(=O)N1CCN(S(=O)(=O)c2ccc(C(=O)NNc3nc4c(C)cccc4s3)cc2)CC1,i,i,i,i,i,/,/,/,/
Cn1c(SCC(=O)c2c(N)n(C)c(=O)n(C)c2=O)nnc1-c1ccccc1F,-5.2*,i,i,i,i,i,i,i,i
COc1cc2nc(N(CCCN(C)C)C(=O)c3ccc(S(=O)(=O)N(C)C4CCCCC4)cc3)sc2cc1OC,i,i,i,i,i,/,/,/,/
CC(=O)NC(CC(=O)O)c1ccccc1 (stereo not given),i,i,i,i,i,/,/,/,/
O=C(CC1C(=O)NCCN1C(=O)Nc1ccccc1)Nc1cc(Cl)ccc1Cl (stereo not given),i,i,i,i,i,/,/,/,/
CC(C)OCCCNC(=O)c1ccc(NC(=O)C2=CSCCO2)cc1,i,i,i,i,i,/,/,/,/
CSc1cccc(NC(=S)N2CCC(N(C)C3CCCC3)CC2)c1,i,i,i,i,i,/,/,/,/
N#CCSc1ncnc2ccccc12,i,i,i,i,i,/,/,/,/
SMILES,MrgX1 antag,MrgX1 agonist,RGS4 act,MrgX1 PAM,RGS4 inh,MrgX1 antag conf,HEK293 Ca flux,HEK293 Ca counter,HEK293 Ca cntr2
O=C(Nc1ccc(C(=O)N2CCOCC2)cc1)c1cccs1,-7*,i,i,i,i,75%*,i,i,i
CCCn1c(N)c(NCCN2CCOCC2)c(=O)[nH]c1=O,-5.9*,i,i,i,i,i,i,i,i
COC(=O)CNC(=O)CNC(=O)Nc1ccccc1,-8.1*,i,i,i,i,83%*,i,i,i
Cc1c(OC(C)C(=O)NCCCN2CCOCC2)ccc2c3c(c(=O)oc12)CCC3 (stereo not given),i,i,i,i,i,/,/,/,/
CCC(C)(C)NC(=O)C(c1ccc(F)cc1)N(Cc1cccc(OC)c1)C(=O)c1cnccn1 (stereo not given),i,i,i,i,i,/,/,/,/
O=C(Nc1ccc2c(c1)OCCO2)c1cc(-c2ccccn2)nc2ccc(Br)cc12,i,i,i,i,i,/,/,/,/
CC(=O)c1sc(NC(=O)COc2ccc(Cl)cc2Cl)nc1C,-4.7*,i,i,i,i,i,i,i,i
CCSc1nnc(-c2ccncc2)n1Cc1ccccc1,-6.5*,i,i,i,i,i,i,i,i
CCOC(=O)CNC(=O)COc1coc(CN2CCN(c3ccc(F)cc3)CC2)cc1=O,i,i,i,i,i,/,/,/,/
COC(=O)c1ccc(NC(=S)NCCc2ccccc2C)cc1,-5*,i,i,i,i,i,i,i,i
Cc1c(C(=O)N(C)C)c2cc(Cl)ccc2n1O,-5*,i,i,i,i,i,i,i,i
Nc1cccnc1Sc1cc(Cl)c(Cl)cc1Cl,-6.5*,i,i,i,i,i,i,i,i
CC1CCN(S(=O)(=O)c2ccc3c(c2)N(CC(=O)NCCCN2CC(C)CC(C)C2)C(=O)CS3)CC1 (stereo not given),i,i,i,i,i,/,/,/,/
CNC(=O)COC(=O)c1nc(-n2nc(C)cc2C)ccc1Cl,-6.8*,i,i,i,i,i,i,i,i
Cc1cc(Br)ccc1NC(=O)CN(C)C(=O)CSCc1ccccc1,i,i,i,i,i,/,/,/,/
